Bioassay records deposited in PubChem by several laboratories.
A selection: hits, their analogues and other compounds. The true share with any hit is near 2.9%.
JNK3 inh: inhibitors of human JNK3 kinase. 60,000 compounds, 0.61% hits. inhibition, % at 8 µM. AID 746. purified JNK3 kinase activity, HTS. P53779; in the data active = inhibition above about 17%
RORa activator: RORA (human) activation | P35398 | CHO-K1 Gal4-RORA LBD luciferase reporter, luminescence; percent increase over mock-subtracted basal signal | activation, % at 10 µM | 65,000 compounds, 1.5% hits | AID 560;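 active = activation above the mean of all tested compounds plus 3 SD, cut at about 49% in these data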
ROCK2 inh: ROCK2 (human) kinase inhibition; 60,000 compounds, 0.35% hits; O75116; inhibition, % at 6 µM; purified ROCK2, Kinase-Glo ATP depletion luminescence; AID 604;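 active = inhibition above the screen-wide mean inhibition plus 3 SD, cut at about 18% in these data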
Htt clearance: compounds clearing mutant huntingtin protein. AID 853. HeLa Exon1htt(103Q)mCFP, aggregate imaging; zero = plate's median compound well. 47,000 compounds, 0.42% hits. inhibition, % at 1.5 µM;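 active = inhibition of aggregate fluorescence above about 70%, also judged a hit by eye on the cell image, limit read from the data, passing the limit was not always enough; inconclusive = no rule stated for this call; inactive = not judged a hit on image review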;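 note: cells exposed to compound for three days before fixation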
SF1 activator: activates the human nuclear receptor SF-1. activation, % at 10 µM. 65,000 compounds, 1.9% hits. Q13285. CHO-K1 Gal4-SF-1 LBD luciferase reporter; % increase over DMSO SF-1-specific signal;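 active = activation above the mean activation of all tested compounds plus 3 SD, cut at about 50% in these data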
Target sequence (Q13285 whole entry, looked up, the tested form may be a part): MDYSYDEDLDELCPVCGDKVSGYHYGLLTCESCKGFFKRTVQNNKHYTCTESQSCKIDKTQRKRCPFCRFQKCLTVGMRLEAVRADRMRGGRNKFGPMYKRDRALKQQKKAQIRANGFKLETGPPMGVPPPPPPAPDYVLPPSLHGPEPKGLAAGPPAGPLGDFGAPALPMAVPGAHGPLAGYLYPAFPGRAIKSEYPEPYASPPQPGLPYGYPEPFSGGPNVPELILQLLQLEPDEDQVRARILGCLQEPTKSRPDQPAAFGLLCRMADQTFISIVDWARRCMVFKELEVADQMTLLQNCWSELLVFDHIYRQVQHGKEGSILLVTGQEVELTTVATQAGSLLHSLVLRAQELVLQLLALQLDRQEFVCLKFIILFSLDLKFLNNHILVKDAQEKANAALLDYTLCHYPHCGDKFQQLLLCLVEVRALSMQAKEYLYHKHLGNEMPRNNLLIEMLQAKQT
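Material: Gal4–SF-1 LBD one-hybrid luciferase reporter in CHO-K1 cells | Amount: 4,000 cells per well | Compound dosing: 10 µM single point, 1% DMSO | Schedule: 20 h compound treatment, 37 °C | Measured by: SteadyLite luciferase luminescence | Evaluation: Percent activation versus DMSO | Control set: DMSO-treated SF-1-transfected cells as negative, DMSO-treated mock-transfected cells lacking SF-1 as background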
PKA inh: blocks human protein kinase A activity; P17612; PKA Kemptide phosphorylation, Kinase-Glo ATP luminescence; inhibition, % at 6 µM; 65,000 compounds, 0.1% hits; AID 524;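 active = inhibition above the screen-wide mean inhibition plus 3 SD, cut at about 21% in these data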
Large screens that a line does not name were inactive.

CCCn1c(NC(=O)c2ccc(C)cc2)nc2ccccc21	none
O=C(CSc1ncn[nH]1)c1ccc2c(c1)OCCO2	none
O=C(O)c1ccccc1C(=O)Nc1ccccc1	none
COc1ccc(CNC(=O)CCCCCn2c(SCC#N)nc3cc4c(cc3c2=O)OCO4)cc1	none (no result: JNK3 inh, ROCK2 inh, Htt clearance)
Cc1cc2ncn(S(=O)(=O)N3CCCCC3)c2cc1C	none (no result: Htt clearance)
CN(C)CCCN1C(=O)C(=O)/C(=C(/O)c2ccc3c(c2)OCCO3)C1c1ccccn1 (stereo unspecified)	none (no result: Htt clearance)
Cn1cc(Cl)c(C(=O)OCC(=O)Nc2nc(-c3ccc(Br)cc3)cs2)n1	none (no result: JNK3 inh, RORa activator, ROCK2 inh, SF1 activator, PKA inh)
COc1ccc(N2CC(O)=C(c3nc4ccccc4s3)C2=N)c(OC)c1	none (no result: Htt clearance)
O=C(Nc1ccccc1)N(O)c1ccc(Cl)cc1	SF1 activator 58.1 (no result: Htt clearance)
COc1cc(OC)cc(C(=O)NCc2cccnc2)c1	Htt clearance 75.2
Cc1nc(N2CCc3ccccc32)[nH]c(=O)c1CCC(C)C	none (no result: Htt clearance)
COc1ccc(-n2c(C)nc3c(cnn3-c3ccc(C)c(C)c3)c2=O)cc1	RORa activator 64.8
CCC(Sc1nc(=O)cc(N)n1-c1ccccc1)C(=O)Nc1ccc(Cl)cn1 (stereo unspecified)	none (no result: Htt clearance)
CC(C)n1c(SCC(=O)Nc2nc3c(s2)CCCC3)nc2c1c(=O)n(C)c(=O)n2C	none (no result: JNK3 inh, RORa activator, ROCK2 inh, SF1 activator, PKA inh)
CCN(CC)C(=O)N1CCc2ccccc2C1CN1C(=O)c2ccccc2C1=O (stereo unspecified)	none (no result: JNK3 inh, RORa activator, ROCK2 inh, SF1 activator, PKA inh)
Cc1ccc(C2CC(=O)Nc3cc4c(cc32)OCO4)o1 (stereo unspecified)	none (no result: JNK3 inh, RORa activator, ROCK2 inh, SF1 activator, PKA inh)
COc1ccc2cc3c(N)c(C(=O)NCc4ccco4)sc3nc2c1	ROCK2 inh 19.5
O=C(Nc1ccccc1)Nc1ccc2snnc2c1	none (no result: JNK3 inh, RORa activator, ROCK2 inh, SF1 activator, PKA inh)
CCOc1ccc2nc3ccc4[nH]onc4c3c2c1	PKA inh 34.9 (no result: Htt clearance)
OCCNc1nc(Nc2ccccc2)nc2ccccc12	none (no result: JNK3 inh, RORa activator, ROCK2 inh, SF1 activator, PKA inh)
Nc1nonc1-n1nncc1-c1ccccc1	PKA inh 28.3 (no result: JNK3 inh, ROCK2 inh, Htt clearance)
Cc1c(C(=O)Nc2ccncc2)oc2ccccc12	none
O=C(CNC(=O)c1ccc(Br)o1)Nc1cccc(-c2cnc3ccccc3n2)c1	JNK3 inh 19.7
CN(C)CCCNC(=O)/C(=N\O)c1ccccc1	none (no result: JNK3 inh, RORa activator, ROCK2 inh, SF1 activator, PKA inh)
Cc1cnc(C(=O)Nc2nnc(C)s2)cn1	none
Cc1ccn2cc(CNC(=O)c3ccc(Br)o3)nc2c1	Htt clearance inconclusive
Cc1cccn2c(=O)c3cc(C(=O)N4CCc5ccccc5C4)n(C)c3nc12	none (no result: Htt clearance)
O=C(NCc1nc2ncc(Br)cc2[nH]1)c1ccccc1	JNK3 inh 39.9
CC(C)NC(=O)c1ccc(C2SCC(=O)N2Cc2ccccc2)cc1 (stereo unspecified)	none (no result: JNK3 inh, RORa activator, ROCK2 inh, SF1 activator, PKA inh)
O=C(Nc1ccc(CN2CCOCC2)cc1)c1cc2ccccc2o1	SF1 activator 86 (no result: Htt clearance)
O=C(NCCN1CCOCC1)c1cc(-c2ccc(Br)cc2)on1	none (no result: Htt clearance)
Cc1c(C(=O)Nc2ccccc2)sc2nc(-c3ccccc3)cn12	RORa activator 58.2, SF1 activator 54.3 (no result: Htt clearance)
CCOc1cc2[nH]c(=O)n(CC3CCC(C(=O)NC(C)CC)CC3)c(=O)c2cc1OCC (stereo unspecified)	none (no result: Htt clearance)
c1ccc(N2CCN(c3nc4cc5c(cc4s3)OCCO5)CC2)cc1	RORa activator 77.0, SF1 activator 61.4
Cc1ccc(C(c2nnnn2Cc2ccccc2)N2CCN(Cc3ccccc3)CC2)cc1 (stereo unspecified)	none (no result: JNK3 inh, RORa activator, ROCK2 inh, SF1 activator, PKA inh)
Cc1cccc(N2CCN(C(=O)C3CCCN(S(=O)(=O)c4cccc5cccnc45)C3)CC2)c1C (stereo unspecified)	none (no result: Htt clearance)
C=CCNC(=O)c1cc(-c2ccc(Br)cc2)on1	RORa activator 61.1
N=C1C(c2nc3ccccc3s2)=C(O)CN1Cc1ccco1	SF1 activator 52 (no result: Htt clearance)
Cc1csc(NC(=O)c2cc3c(s2)-c2ccccc2OC3)n1	RORa activator 63.4
CCCNC(=O)c1cc(-c2ccc(OC)cc2)on1	none (no result: JNK3 inh, ROCK2 inh)
O=C(NCCc1ccccc1)/C(=N\O)c1ccccc1	SF1 activator 64.0 (no result: Htt clearance)
CCn1cc(C(=O)Nn2cnnc2)c(=O)c2ccc(C)nc21	ROCK2 inh 20 (no result: Htt clearance)
CC1=C(C)/C(=N\OS(=O)(=O)c2ccccc2)C=CC1=O	none (no result: JNK3 inh, RORa activator, ROCK2 inh, SF1 activator, PKA inh)
Cc1nc(NC(=O)c2ccc(Br)s2)sc1C(=O)N(C)C	RORa activator 70, SF1 activator 107 (no result: Htt clearance)
CN(C)c1ccc(P(=O)(OCc2ccccc2)C(O)c2ccncc2)cc1 (stereo unspecified)	Htt clearance 74.0
Nc1cccc(-n2nncc2-c2ccc(Cl)cc2)c1	none (no result: JNK3 inh, ROCK2 inh)
Nc1c(C(=O)NCc2ccco2)sc2nc3c(cc12)C(=O)CCC3	none
